This note sets out measurements from ChEMBL document CHEMBL1156810, “Synthesis and structure-activity relationships of azamacrocyclic C-X-C chemokine receptor 4 antagonists: analogues containing a single azamacrocyclic ring are potent inhibitors of T-cell tropic (X4) HIV-1 replication” (J Med Chem, 2010).

The subject of series [1] is Human immunodeficiency virus 1. The series is described as follows: Antiviral activity against HIV1 3B infected in human MT4 cells assessed as inhibition of virus replication after 5 days by MTT assay. As to conditions: Human immunodeficiency virus 1, 3B, MT4, 120 h.
Series [2] relates to Human immunodeficiency virus 1. The series is described as follows: Antiviral activity against HIV1 3B infected in human MT4 cells assessed as inhibition of virus replication after 4 days by MTT assay. In kind it is functional, organism-based. To be noted: Human immunodeficiency virus 1, 3B, MT4, 96 h.
A short description of series [3]: Therapeutic index, ratio of CC50 for human MT4 cells to EC50 for HIV1 3B. In kind it is cell-based. The procedure, abridged:
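Selectivity index calculated as CC50 divided by EC50. Both come from parallel 5-day MTT viability assays in MT-4 cells, mock-infected or infected with HIV-1 IIIB at MOI 0.01.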

For the molecule `c1ccc(CNCc2ccc(CN3CCNCCNCCc4cccc(c4)CC3)cc2)nc1`, the EC50 in series [1] was 14100 nM. `FC1CCCNCCN(Cc2ccc(CNCc3ccccn3)cc2)CCNCCC1`: the 50% effective concentration (EC50) in series [1] was found to be 1240 nM. Still for that read-out and setting: then `c1ccc(CNCc2ccc(CN3CCNCCc4cccc(c4)CCNCC3)cc2)nc1`, with 40 nM. As to `c1cc(CNCc2ccc(CN3CCCNCCNCCCNCC3)cc2)ccn1`, the concentration for a half-maximal effect (EC50) in series [1] was found to be 9980 nM. As for `c1ccc(CNCc2ccc(CN3CCNCCc4cccc(n4)CCNCC3)cc2)nc1`, the EC50 in series [1] was determined as 1 nM. `c1ccc(CNCc2ccc(CC3CCNCCCCCCCNCC3)cc2)nc1`: the 50% effective concentration (EC50) in series [1] was 2180 nM. As to `CN(Cc1ccc(CN2CCCNCCNCCCNCC2)cc1)Cc1ccccn1`, the EC50 in series [1] worked out at 416 nM.

With `c1ccc(CNCc2ccc(CN3CCNCCCOCCCNCC3)cc2)nc1`, in series [1], the half-maximal effective concentration (EC50) worked out at 4 nM. On the same count and under the same terms, then `c1ccc(CNCc2ccc(CN3CCCCCCCNCCNCC3)cc2)nc1`, with 11100 nM; and `c1ccc(CNCc2ccc(CC3CCNCCc4cccc(n4)CCNCC3)cc2)nc1`, with 217 nM; and `c1ccc(CNCc2ccc(CN3CCNCCc4cncc(c4)CCNCC3)cc2)nc1`, with 104 nM.

Regarding `c1ccc(CNCc2ccc(CC3CCNCCCOCCCNCC3)cc2)nc1`, the EC50 in series [1] came to 426 nM. Turning to `c1cncc(CNCc2ccc(CN3CCCNCCNCCCNCC3)cc2)c1`, in series [1], the 50% effective concentration (EC50) is 8470 nM. As to `Nc1ccc(CNCc2ccc(CN3CCCNCCNCCCNCC3)cc2)cc1`, the EC50 in series [1] turned out to be 717 nM. As to `c1ccc(CNCc2ccc(CN3CCNCCNCCc4cccc(n4)CC3)cc2)nc1`, the EC50 in series [1] was found to be 63 nM.

Turning to `c1ccc(CNCc2ccc(CN3CCNCCCCCCc4cccc(n4)C3)cc2)nc1`, the EC50 in series [2] was found to be 4560 nM.

For `O=C1CN(Cc2ccc(CNCc3ccccn3)cc2)CCc2cccc(n2)CCCCCN1`, the EC50 in series [1] is 126000 nM. As for `c1ccc(CNCc2ccc(CN3CCCNCCNCCCNCC3)cc2)nc1`, the selectivity ratio in series [3] is greater than 12000. Moreover, the EC50 in series [1] was determined as 9 nM.

`Cc1cnc(CNCc2ccc(CN3CCCNCCNCCCNCC3)cc2)cn1`: the concentration giving a half-maximal response (EC50) in series [1] stood at 1900 nM. With `[O-][S+]1CCCNCCN(Cc2ccc(CNCc3ccccn3)cc2)CCNCCC1`, the concentration giving a half-maximal response (EC50) in series [1] is 485 nM. In the case of `FC1(F)CCCNCCN(Cc2ccc(CNCc3ccccn3)cc2)CCNCCC1`, the EC50 in series [1] is 920 nM. As to `c1ccc(CNCc2ccc(CN3CCNCCCSCCCNCC3)cc2)nc1`, the EC50 in series [1] was 13 nM. Still for that read-out and setting: the same measure for `c1ccc(CCNCc2ccc(CN3CCCNCCNCCCNCC3)cc2)nc1`: 49100 nM; for `c1ccc(CNCc2ccc(CN3CCNCCCCCCCNCC3)cc2)nc1`: 43 nM; for `c1cc(CN2CCCNCCNCCCNCC2)ccc1CN1CCCNCCNCCCNCC1` [PLERIXAFOR]: 4 nM. For the molecule `c1ccc(CNCc2ccc(CN3CCCNCCNCCCNCC3)cc2)cc1`, the EC50 in series [1] was 491 nM. With `c1ccc(CNCc2ccc(CN3CCNCCCCCc4cccc(n4)CC3)cc2)nc1`, the half-maximal effective concentration (EC50) in series [1] is 1240 nM.

For the molecule `Nc1ccccc1CNCc1ccc(CN2CCCNCCNCCCNCC2)cc1`, the half-maximal effective concentration (EC50) in series [1] was 1820 nM. Still for that read-out and setting: then `O=S1(=O)CCCNCCN(Cc2ccc(CNCc3ccccn3)cc2)CCNCCC1`, with 11900 nM.
